Data published in ChEMBL document CHEMBL5661972, “In vitro biological activity of a novel small-molecule inhibitor of polo-like kinase 1” (Mol Cancer Ther, 2007).
Activity calls are given as the source filed them. The calls are words filed in the database; no cut-off is given here.

Legend:
NCI-H460 [1] = assay: Antiproliferative activity against human NCI-H460 cells assessed as outgrowth of cells at 0.37 micromol/L incubated for 72 hrs; assay type: functional, cell-based; details: dose 0.37 µmol/L
Outline: (§1)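 HDF seeded at 1,300 and H460 at 600 per well in 96-well plates. After 24 h, exposed to vehicle (0.3% DMSO) or compound at 0.37–30 μmol/L for 72 h. Wells were then washed with PBS and refed with drug-free medium containing gentamicin. Regrowth was followed by methylene blue staining at set time points over 13 days in total.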

[2] = biological target: Serine/threonine-protein kinase PLK1 (Homo sapiens, UniProt P53350); assay: Inhibition of human PLK1 expressed in baculovirus infected in Trichoplusia ni cells using Biotin-Ahx-SFNDTLDFD as substrate in presence of ATP by TopCount scintillation proximity assay; set-up: species or system Trichoplusia ni cell
Outline: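 Baculovirus-expressed PLK1 kinase domain (2 nmol/L) in 25 mmol/L HEPES pH 7.2, 15 mmol/L MgCl2, 1 μmol/L ATP plus [γ-33P]ATP, 1 μmol/L biotinylated peptide substrate, BSA and DTT; 1–1.5 h at 22°C. Stopped with EDTA/streptavidin SPA beads. Signal above EDTA background converted to percent inhibition versus DMSO-only wells.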

NCI-H460 [3] = assay: Induction of cell cycle arrest in human NCI-H460 cells assessed as accumulation of cells at >4N phase at 3 micromol/L incubated for 24 hrs by propidium iodide staining based flow cytometry analysis (reference value: 1.2 %); assay type: functional; details: dose 3 µmol/L, at 3 µM
Outline: (§2)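 Cells seeded in six-well plates at densities that keep them in log growth (HDF 120,000, 60,000 or 30,000; H460 100,000, 50,000 or 25,000 per well for 24, 48 or 72 h). Treated with 1 or 3 μmol/L. Floating and adherent cells collected, ethanol-fixed, permeabilized with Triton X-100 and stained with propidium iodide. DNA content read by flow cytometry as % singlet cells.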

[4] = Selectivity ratio of IC50 for cytotoxicity against human HDF cells to IC50 for antiproliferative activity against human MCF7 cells; assay type: toxicity, cell-based; details: HDF cells versus MCF7 cells, read-out: Ratio IC50
NHDF [5] = assay: Induction of cell cycle arrest in human HDF cells assessed as accumulation of cells at Sub-2N phase at 1 micromol/L incubated for 48 hrs by propidium iodide staining based flow cytometry analysis (reference value: 0.5 %); assay type: toxicity; details: 1 µM, dose 1 µmol/L; outline: as §2
NCI-H460 [6] = assay: Induction of cell cycle arrest in human NCI-H460 cells assessed as accumulation of cells at G2-M phase at 1 micromol/L incubated for 48 hrs by propidium iodide staining based flow cytometry analysis (reference value: 22.5 %); assay type: functional; details: dose 1 µmol/L, at 1 µM
NCI-H460 [7] = assay: Induction of cell cycle arrest in human NCI-H460 cells assessed as accumulation of cells at >4N phase at 1 micromol/L incubated for 48 hrs by propidium iodide staining based flow cytometry analysis (reference value: 0.9 %); assay type: functional; details: dose 1 µmol/L, at 1 µM; outline: as §2
NCI-H460 [8] = assay: Induction of cell cycle arrest in human NCI-H460 cells assessed as accumulation of cells at >4N phase at 1 micromol/L incubated for 72 hrs by propidium iodide staining based flow cytometry analysis (reference value: 0.9 %); assay type: functional; details: dose 1 µmol/L, at 1 µM; outline: as §2
NCI-H460 [9] = assay: Induction of apoptosis in human NCI-H460 cells assessed as PARP cleavage at 5 micromol/L incubated for 22 to 72 hrs by Western blotting analysis; assay type: functional, cell-based; details: dose 5.0 µmol/L, time 22-72 hrs
Outline: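 H460 cells seeded at 320,000 per well in six-well plates and given 5 μmol/L for 22, 30, 46, 55 and 72 h. Lysed in caspase assay buffer, run on 4–12% Bis-Tris gels and immunoblotted with an anti-PARP antibody that detects both the 116-kDa intact protein and the 85-kDa fragment.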

NHDF [10] = assay: Induction of cell cycle arrest in human HDF cells assessed as accumulation of cells at G2-M phase at 1 micromol/L incubated for 48 hrs by propidium iodide staining based flow cytometry analysis (reference value: 14.3 %); assay type: toxicity; details: 1 µM, dose 1 µmol/L; outline: as §2
[11] = biological target: Platelet-derived growth factor receptor beta (Homo sapiens, UniProt P09619); assay: Inhibition of PDGFR1beta (unknown origin)
NCI-H460 [12] = assay: Induction of cell cycle arrest in human NCI-H460 cells assessed as accumulation of cells at G1 phase at 3 micromol/L incubated for 48 hrs by propidium iodide staining based flow cytometry analysis (reference value: 50.9 %); assay type: functional; details: dose 3 µmol/L, at 3 µM
[13] = Selectivity ratio of IC50 for cytotoxicity against human HDF cells to IC50 for antiproliferative activity against human HN5 cells; assay type: toxicity, cell-based; details: HDF cells versus HN5 cells
NCI-H460 [14] = assay: Induction of cell cycle arrest in human NCI-H460 cells assessed as accumulation of cells at S phase at 3 micromol/L incubated for 72 hrs by propidium iodide staining based flow cytometry analysis (reference value: 17.8 %); assay type: functional; details: dose 3 µmol/L, at 3 µM
NCI-H460 [15] = assay: Induction of apoptosis in human NCI-H460 cells assessed as increase in caspase-3 activity at 5 micromol/L measured after 46 hrs using AcDEVD-[…] fluorogenic peptide as substrate by plate reader analysis; assay type: functional, cell-based; details: dose 5.0 µmol/L
Outline: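 H460 cells seeded at 320,000 per well in six-well plates and given 5 μmol/L for 7 to 72 h. Lysates made in Tris/phosphate buffer, pH 7.5, with Triton X-100. Cleavage of Ac-DEVD-[…] measured by fluorescence, excitation 380 nm, emission 420–460 nm.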

NHDF [16] = assay: Induction of cell cycle arrest in human HDF cells assessed as accumulation of cells at G1 phase at 3 micromol/L incubated for 48 hrs by propidium iodide staining based flow cytometry analysis (reference value: 72.8 %); assay type: toxicity; details: 3 µM, dose 3 µmol/L; outline: as §2
NHDF [17] = assay: Induction of cell cycle arrest in human HDF cells assessed as accumulation of cells at S phase at 1 micromol/L incubated for 24 hrs by propidium iodide staining based flow cytometry analysis (reference value: 13.2 %); assay type: toxicity; details: 1 µM, dose 1 µmol/L; outline: as §2
[18] = biological target: Mitogen-activated protein kinase 11 (Homo sapiens, UniProt Q15759); assay: Inhibition of p38beta (unknown origin)
NCI-H460 [19] = assay: Induction of cell cycle arrest in human NCI-H460 cells assessed as accumulation of cells at G1 phase at 1 micromol/L incubated for 48 hrs by propidium iodide staining based flow cytometry analysis (reference value: 50.9 %); assay type: functional; details: dose 1 µmol/L, at 1 µM; outline: as §2
NCI-H460 [20] = assay: Induction of cell cycle arrest in human NCI-H460 cells assessed as accumulation of cells at G2-M phase at 1 micromol/L incubated for 24 hrs by propidium iodide staining based flow cytometry analysis (reference value: 19.8 %); assay type: functional; details: dose 1 µmol/L, at 1 µM
NCI-H460 [21] = assay: Induction of cell cycle arrest in human NCI-H460 cells assessed as accumulation of cells at S phase at 3 micromol/L incubated for 48 hrs by propidium iodide staining based flow cytometry analysis (reference value: 18.5 %); assay type: functional; details: dose 3 µmol/L, at 3 µM
NHDF [22] = assay: Induction of cell cycle arrest in human HDF cells assessed as accumulation of cells at S phase at 1 micromol/L incubated for 72 hrs by propidium iodide staining based flow cytometry analysis (reference value: 3.6 %); assay type: toxicity; details: 1 µM, dose 1 µmol/L; outline: as §2
[23] = Cytotoxicity against human HDF cells assessed as outgrowth of cells at 3.3 micromol/L incubated for 72 hrs by methylene blue staining based analysis relative to control; assay type: toxicity, cell-based; details: HDF cells (NHDF, human dermal fibroblasts), dose 3.3 µmol/L, read-out: Activity; outline: as §1
NCI-H460 [24] = assay: Induction of cell cycle arrest in human NCI-H460 cells assessed as accumulation of cells at Sub-2N phase at 3 micromol/L incubated for 24 hrs by propidium iodide staining based flow cytometry analysis (reference value: 4.0 %); assay type: functional; details: dose 3 µmol/L, at 3 µM

Sequence of Serine/threonine-protein kinase PLK1 (P53350 whole entry, the tested form may be a part): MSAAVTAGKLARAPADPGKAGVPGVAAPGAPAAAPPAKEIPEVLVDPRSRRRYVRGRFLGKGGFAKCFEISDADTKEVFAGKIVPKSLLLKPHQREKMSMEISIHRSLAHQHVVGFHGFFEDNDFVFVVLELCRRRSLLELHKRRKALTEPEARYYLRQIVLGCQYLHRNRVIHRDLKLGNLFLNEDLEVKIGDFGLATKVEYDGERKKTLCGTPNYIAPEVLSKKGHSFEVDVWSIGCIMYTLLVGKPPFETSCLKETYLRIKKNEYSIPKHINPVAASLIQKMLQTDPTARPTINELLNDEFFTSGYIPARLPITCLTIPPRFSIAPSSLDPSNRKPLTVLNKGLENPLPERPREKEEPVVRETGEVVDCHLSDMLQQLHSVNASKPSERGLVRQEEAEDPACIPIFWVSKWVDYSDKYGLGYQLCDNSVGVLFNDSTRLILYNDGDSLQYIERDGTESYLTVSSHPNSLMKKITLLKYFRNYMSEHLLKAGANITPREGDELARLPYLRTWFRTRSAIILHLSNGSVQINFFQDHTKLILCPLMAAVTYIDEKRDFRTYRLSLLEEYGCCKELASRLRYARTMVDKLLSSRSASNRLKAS
Sequence of Platelet-derived growth factor receptor beta (P09619 whole entry): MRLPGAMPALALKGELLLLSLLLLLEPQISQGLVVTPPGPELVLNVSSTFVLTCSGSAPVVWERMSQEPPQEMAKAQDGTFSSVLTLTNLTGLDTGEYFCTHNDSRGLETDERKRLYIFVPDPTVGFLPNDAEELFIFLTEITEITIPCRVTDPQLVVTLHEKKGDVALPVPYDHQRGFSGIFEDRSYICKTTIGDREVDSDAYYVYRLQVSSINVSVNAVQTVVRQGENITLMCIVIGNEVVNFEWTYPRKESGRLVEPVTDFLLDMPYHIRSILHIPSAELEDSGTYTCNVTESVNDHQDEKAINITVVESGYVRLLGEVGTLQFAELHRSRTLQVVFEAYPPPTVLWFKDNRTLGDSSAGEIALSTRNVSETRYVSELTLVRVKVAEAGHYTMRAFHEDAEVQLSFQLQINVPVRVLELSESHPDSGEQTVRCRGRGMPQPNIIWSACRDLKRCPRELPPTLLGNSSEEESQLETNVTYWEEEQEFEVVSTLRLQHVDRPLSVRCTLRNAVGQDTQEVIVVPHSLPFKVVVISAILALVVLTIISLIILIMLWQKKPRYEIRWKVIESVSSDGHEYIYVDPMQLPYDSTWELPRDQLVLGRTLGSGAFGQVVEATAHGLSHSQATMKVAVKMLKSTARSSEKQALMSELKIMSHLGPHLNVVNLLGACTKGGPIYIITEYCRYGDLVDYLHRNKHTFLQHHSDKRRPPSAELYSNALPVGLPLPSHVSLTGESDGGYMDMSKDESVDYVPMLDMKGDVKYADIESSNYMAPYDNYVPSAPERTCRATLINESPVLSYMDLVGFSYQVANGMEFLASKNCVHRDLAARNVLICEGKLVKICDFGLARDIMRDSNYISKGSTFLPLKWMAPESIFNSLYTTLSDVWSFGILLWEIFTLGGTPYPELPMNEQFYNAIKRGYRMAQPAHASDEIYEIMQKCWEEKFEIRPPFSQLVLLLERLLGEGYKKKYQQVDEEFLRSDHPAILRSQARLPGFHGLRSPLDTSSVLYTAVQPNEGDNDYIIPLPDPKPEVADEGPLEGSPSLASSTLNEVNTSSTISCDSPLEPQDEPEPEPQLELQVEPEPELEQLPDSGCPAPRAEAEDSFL
Sequence of Mitogen-activated protein kinase 11 (Q15759 whole entry): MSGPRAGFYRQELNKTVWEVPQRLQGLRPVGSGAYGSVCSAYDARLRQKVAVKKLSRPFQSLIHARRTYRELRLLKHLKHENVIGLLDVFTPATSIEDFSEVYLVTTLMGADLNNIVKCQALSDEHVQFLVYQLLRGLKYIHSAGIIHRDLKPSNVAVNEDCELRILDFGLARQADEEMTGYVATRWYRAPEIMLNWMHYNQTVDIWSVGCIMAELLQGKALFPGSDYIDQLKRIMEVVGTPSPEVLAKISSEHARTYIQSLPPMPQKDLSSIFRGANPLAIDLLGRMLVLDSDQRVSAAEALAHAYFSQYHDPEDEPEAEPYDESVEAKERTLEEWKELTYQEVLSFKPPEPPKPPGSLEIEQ

In the case of `COc1cc2ncn(-c3cc(OCc4ccccc4C(F)(F)F)c(C(N)=O)s3)c2cc1OC` [GW843682X], the Activity (NCI-H460 [1]) is reported as “Active”, the IC50 [2] is reported as 2.2 nM and the Activity (NCI-H460 [3]) is reported as 6.2%. For the same molecule, the selectivity ratio [4] was greater than 10, the Activity (NHDF [5]) was 0.9% and the Activity (NCI-H460 [6]) was 11.2%. The Activity (NCI-H460 [7]) was 29%, the Activity (NCI-H460 [8]) was 58.6% and the Activity (NCI-H460 [9]) was “Active”. For the same molecule, the Activity (NHDF [10]) was 27%, the IC50 [11] was 160 nM and the Activity (NCI-H460 [12]) was 7.5%. For the same molecule, the selectivity ratio [13] was 9, the Activity (NCI-H460 [14]) was 3.6% and the Activity (NCI-H460 [15]) was “Active”. It also gave an Activity (NHDF [16]) of 11.3%, an Activity (NHDF [17]) of 10.2% and an IC50 [18] greater than 10000 nM. It also gave an Activity (NCI-H460 [19]) of 8.9%, an Activity (NCI-H460 [20]) of 33% and an Activity (NCI-H460 [21]) of 8%. It also gave an Activity (NHDF [22]) of 6.7%, a viability at 72 h, 3.3 µM [23] of roughly 30% and an Activity (NCI-H460 [24]) of 24.1%.
